ChEMBL document CHEMBL2010694, “Indolyl and dihydroindolyl N-glycinamides as potent and in vivo active NPY5 antagonists” (Bioorg Med Chem Lett, 2012)
≈ marks a conversion by molar mass, not a printed value.

Experiments:
[1] = target: T1, Neuropeptide Y receptor type 5 (Homo sapiens, UniProt Q15761); assay: Displacement of [125I]peptide YY from human NPY5 receptor
T1 sequence (Q15761 whole entry): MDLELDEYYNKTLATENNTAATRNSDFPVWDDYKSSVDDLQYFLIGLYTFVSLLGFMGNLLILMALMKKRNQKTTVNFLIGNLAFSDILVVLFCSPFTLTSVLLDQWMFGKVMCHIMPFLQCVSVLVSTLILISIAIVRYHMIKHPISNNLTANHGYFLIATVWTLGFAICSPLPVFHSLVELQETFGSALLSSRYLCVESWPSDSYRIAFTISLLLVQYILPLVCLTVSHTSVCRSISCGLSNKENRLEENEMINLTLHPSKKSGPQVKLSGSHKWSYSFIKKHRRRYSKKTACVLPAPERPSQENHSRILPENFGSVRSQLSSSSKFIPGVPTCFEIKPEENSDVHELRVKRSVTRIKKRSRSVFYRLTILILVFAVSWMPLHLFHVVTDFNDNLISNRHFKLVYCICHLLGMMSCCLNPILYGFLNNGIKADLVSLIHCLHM

[2] = Clearance in Sprague-Dawley rat blood at 2 mg/kg, po and 1 mg/kg, iv after 24 hrs wash out period by HPLC analysis; format: ADME, organism-based; conditions: whole blood
Outline: (§1)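 Male Sprague-Dawley rats (200–250 g), jugular and carotid artery cannulated; compound dissolved in 20% beta cyclodextrin, pH adjusted with methane sulfonic acid. Serial blood sampled at 12 time points over 24 h post dose by automated sampler; plasma from centrifugation analysed by HPLC; PK parameters by non-compartmental analysis of plasma concentration–time profile.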

Cytochrome P450 2C8 = target: T2, Cytochrome P450 2C8 (Homo sapiens, UniProt P10632); assay: Inhibition of CYP2C8; format: ADME
T2 sequence (P10632 whole entry): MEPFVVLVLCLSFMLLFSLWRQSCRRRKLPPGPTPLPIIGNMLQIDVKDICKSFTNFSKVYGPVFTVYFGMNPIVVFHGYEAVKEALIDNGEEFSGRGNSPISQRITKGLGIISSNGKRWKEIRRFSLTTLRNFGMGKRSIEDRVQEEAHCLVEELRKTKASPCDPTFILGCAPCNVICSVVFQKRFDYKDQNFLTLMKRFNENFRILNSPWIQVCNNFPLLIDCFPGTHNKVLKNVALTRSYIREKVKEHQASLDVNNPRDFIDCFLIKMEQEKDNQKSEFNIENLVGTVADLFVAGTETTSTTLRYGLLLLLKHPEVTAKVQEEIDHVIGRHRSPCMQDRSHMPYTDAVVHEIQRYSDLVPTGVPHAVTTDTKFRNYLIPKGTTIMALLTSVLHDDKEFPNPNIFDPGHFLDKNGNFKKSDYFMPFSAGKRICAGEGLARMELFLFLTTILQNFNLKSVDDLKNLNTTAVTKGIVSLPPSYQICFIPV

Cytochrome P450 2D6 = Cytochrome P450 2D6 (Homo sapiens, UniProt P10635); assay: Inhibition of CYP2D6; format: ADME
[3] = Absolute oral bioavailability in Sprague-Dawley rat at 2 mg/kg after 24 hrs wash out period by HPLC analysis; format: ADME, organism-based; conditions: in vivo; outline: as §1
[4] = Drug uptake in cPP-induced feeding Sprague-Dawley rat model brain at 1 mg/kg, po after 1 hr; format: ADME, organism-based; design: dose 1 mg/kg, route oral; conditions: read-out: Drug uptake
Outline: (§2)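 Satellite animals from the cPP feeding study dosed orally at 0.1, 1 or 10 mg/kg; plasma (ng/mL) and brain (ng/g) levels measured 1 h after dosing.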

Rattus norvegicus = assay: Antiobesity activity in po dosed cPP-induced feeding Sprague-Dawley rat model assessed as reduction in food intake measured 1 hr post cpp challenge; format: functional
Outline: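 Rats pretreated orally at 0.1, 1 or 10 mg/kg (vehicle 20% cyclodextrin) 1 h before intracerebroventricular infusion of Y5-selective peptide agonist cPP, 0.6 nmol in normal saline; food intake recorded, n = 7–14 per group.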

Brain [5] = assay: Drug uptake in Sprague-Dawley rat brain assessed as 2-(5-chloro-1H-indol-1-yl)-N-(4-((propan-2-ylsulfonamido)methyl)cyclohexyl)acetamide level at 10 mg/kg, po after 1 hr by LC-MS/MS analysis; format: ADME, organism-based; design: dose 10 mg/kg, route oral; conditions: in vivo, read-out: Drug uptake
Outline: (§3)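 Male Sprague-Dawley rats (300–350 g), femoral artery cannulated; single 10 mg/kg oral dose in an appropriate vehicle, N = 3. Blood taken predose, 1, 2 and 4 h; brains then collected and stored at -80 °C. Equal portions of plasma or homogenized brain from the three rats pooled per time point, protein precipitated, quantified by LC/MS/MS.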

Cytochrome P450 3A4 = Cytochrome P450 3A4 (Homo sapiens, UniProt P08684); assay: Inhibition of CYP3A4; format: ADME
[6] = Protein binding in human; format: ADME, organism-based; conditions: plasma, read-out: PB (converted)
Brain [7] = assay: Drug uptake in Sprague-Dawley rat brain at 10 mg/kg, po by LC-MS/MS analysis; format: ADME, organism-based; design: dose 10 mg/kg, route oral; conditions: in vivo, read-out: Drug uptake; outline: as §3
[8] = Half life in Sprague-Dawley rat plasma at 2 mg/kg, po and 1 mg/kg, iv after 24 hrs wash out period by HPLC analysis; format: ADME, organism-based; outline: as §1
Plasma [9] = assay: Plasma concentration in Sprague-Dawley rat at 10 mg/kg, po by LC-MS/MS analysis; format: ADME, organism-based; design: dose 10 mg/kg, route oral; conditions: in vivo; outline: as §3
Liver microsomes [10] = assay: Intrinsic clearance in human liver microsomes at 1 uM by LC/MS analysis; format: ADME, Microsome
Outline: (§4)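 Compound incubated with human or rat liver microsomes; reaction quenched with acetonitrile, centrifuged, and remaining drug in supernatant measured by LC/MS to estimate T1/2, from which intrinsic clearance was derived.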

[11] = Drug uptake in cPP-induced feeding Sprague-Dawley rat model brain at 10 mg/kg, po after 1 hr; format: ADME, organism-based; design: dose 10 mg/kg, route oral; conditions: read-out: Drug uptake; outline: as §2
Cytochrome P450 1A2 = target: T3, Cytochrome P450 1A2 (Homo sapiens, UniProt P05177); assay: Inhibition of CYP1A2; format: ADME
T3 sequence (P05177 whole entry): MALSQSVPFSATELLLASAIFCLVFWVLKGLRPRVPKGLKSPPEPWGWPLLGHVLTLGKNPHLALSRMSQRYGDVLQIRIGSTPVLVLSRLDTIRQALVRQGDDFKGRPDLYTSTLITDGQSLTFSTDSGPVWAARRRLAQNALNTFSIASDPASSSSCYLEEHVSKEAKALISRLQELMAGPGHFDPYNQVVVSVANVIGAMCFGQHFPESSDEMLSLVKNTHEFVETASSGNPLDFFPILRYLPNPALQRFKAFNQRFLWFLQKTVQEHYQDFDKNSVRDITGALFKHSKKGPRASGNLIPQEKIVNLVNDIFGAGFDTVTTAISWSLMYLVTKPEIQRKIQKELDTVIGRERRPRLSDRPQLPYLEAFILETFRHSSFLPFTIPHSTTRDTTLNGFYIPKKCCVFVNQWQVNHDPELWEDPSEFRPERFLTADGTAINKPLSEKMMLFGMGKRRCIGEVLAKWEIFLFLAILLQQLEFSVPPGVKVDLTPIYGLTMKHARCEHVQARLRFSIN

[12] = Plasma concentration in cPP-induced feeding Sprague-Dawley rat model at 10 mg/kg, po after 1 hr; format: ADME, organism-based; design: dose 10 mg/kg, route oral; outline: as §2
[13] = Plasma concentration in cPP-induced feeding Sprague-Dawley rat model at 1 mg/kg, po after 1 hr; format: ADME, organism-based; design: dose 1 mg/kg, route oral; outline: as §2
[14] = Drug uptake in cPP-induced feeding Sprague-Dawley rat model brain at 0.1 mg/kg, po after 1 hr; format: ADME, organism-based; design: dose 0.1 mg/kg, route oral; conditions: read-out: Drug uptake; outline: as §2
Cytochrome P450 2C19 = Cytochrome P450 2C19 (Homo sapiens, UniProt P33261); assay: Inhibition of CYP2C19; format: ADME
[15] = Plasma concentration in cPP-induced feeding Sprague-Dawley rat model at 0.1 mg/kg, po after 1 hr; format: ADME, organism-based; design: dose 0.1 mg/kg, route oral; outline: as §2
[16] = Solubility of the compound at pH 7.4; format: physicochemical; conditions: buffer
[17] = Volume of distribution at steady state in Sprague-Dawley rat plasma at 2 mg/kg, po and 1 mg/kg, iv after 24 hrs wash out period by HPLC analysis; format: ADME, organism-based; conditions: read-out: Vdss; outline: as §1
[18] = Clearance in Sprague-Dawley rat plasma at 2 mg/kg, po and 1 mg/kg, iv after 24 hrs wash out period by HPLC analysis; format: ADME, organism-based; outline: as §1
[19] = Lipophilicity, log D of the compound at pH 7.4; format: physicochemical; conditions: buffer
Liver microsomes [20] = assay: Intrinsic clearance in rat liver microsomes at 1 uM by LC/MS analysis; format: ADME, Microsome; outline: as §4
[21] = Tmax in Sprague-Dawley rat plasma at 2 mg/kg, po and 1 mg/kg, iv after 24 hrs wash out period by HPLC analysis; format: ADME, organism-based; outline: as §1
[22] = Cmax in Sprague-Dawley rat plasma at 2 mg/kg, po and 1 mg/kg, iv after 24 hrs wash out period by HPLC analysis; format: ADME, organism-based; outline: as §1
Plasma [23] = assay: Plasma concentration in Sprague-Dawley rat assessed as 2-(5-chloro-1H-indol-1-yl)-N-(4-((propan-2 ylsulfonamido)methyl)cyclohexyl)acetamide level at 10 mg/kg, po after 1 hr by LC-MS/MS analysis; format: ADME, organism-based; design: dose 10 mg/kg, route oral; conditions: in vivo; outline: as §3

Cytochrome P450 2C19, sequence (P33261 whole entry): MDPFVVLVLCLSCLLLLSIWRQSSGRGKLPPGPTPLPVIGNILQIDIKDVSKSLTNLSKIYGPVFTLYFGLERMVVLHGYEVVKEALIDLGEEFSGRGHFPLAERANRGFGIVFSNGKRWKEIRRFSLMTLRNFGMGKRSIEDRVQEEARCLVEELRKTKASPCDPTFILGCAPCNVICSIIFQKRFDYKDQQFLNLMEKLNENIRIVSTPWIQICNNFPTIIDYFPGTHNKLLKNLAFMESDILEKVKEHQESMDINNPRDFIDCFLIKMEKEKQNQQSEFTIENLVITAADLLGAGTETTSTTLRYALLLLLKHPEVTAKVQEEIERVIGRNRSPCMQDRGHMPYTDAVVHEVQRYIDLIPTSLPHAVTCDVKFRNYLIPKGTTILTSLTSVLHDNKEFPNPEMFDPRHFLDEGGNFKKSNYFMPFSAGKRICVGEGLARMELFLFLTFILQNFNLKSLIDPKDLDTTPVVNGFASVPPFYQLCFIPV
Cytochrome P450 2D6, sequence (P10635 whole entry): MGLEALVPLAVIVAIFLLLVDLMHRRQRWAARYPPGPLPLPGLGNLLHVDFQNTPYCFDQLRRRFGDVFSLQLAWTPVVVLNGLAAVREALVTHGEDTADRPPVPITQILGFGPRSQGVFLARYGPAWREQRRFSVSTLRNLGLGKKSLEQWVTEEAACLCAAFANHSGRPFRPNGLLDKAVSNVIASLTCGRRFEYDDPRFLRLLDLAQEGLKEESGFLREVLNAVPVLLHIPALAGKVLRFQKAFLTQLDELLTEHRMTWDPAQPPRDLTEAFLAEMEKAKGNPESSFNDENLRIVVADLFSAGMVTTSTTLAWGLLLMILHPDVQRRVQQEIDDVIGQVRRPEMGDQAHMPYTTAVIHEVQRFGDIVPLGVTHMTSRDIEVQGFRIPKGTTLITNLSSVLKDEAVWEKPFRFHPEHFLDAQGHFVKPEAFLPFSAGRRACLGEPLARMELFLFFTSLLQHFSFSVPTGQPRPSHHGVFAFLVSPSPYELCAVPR
Cytochrome P450 3A4, sequence (P08684 whole entry): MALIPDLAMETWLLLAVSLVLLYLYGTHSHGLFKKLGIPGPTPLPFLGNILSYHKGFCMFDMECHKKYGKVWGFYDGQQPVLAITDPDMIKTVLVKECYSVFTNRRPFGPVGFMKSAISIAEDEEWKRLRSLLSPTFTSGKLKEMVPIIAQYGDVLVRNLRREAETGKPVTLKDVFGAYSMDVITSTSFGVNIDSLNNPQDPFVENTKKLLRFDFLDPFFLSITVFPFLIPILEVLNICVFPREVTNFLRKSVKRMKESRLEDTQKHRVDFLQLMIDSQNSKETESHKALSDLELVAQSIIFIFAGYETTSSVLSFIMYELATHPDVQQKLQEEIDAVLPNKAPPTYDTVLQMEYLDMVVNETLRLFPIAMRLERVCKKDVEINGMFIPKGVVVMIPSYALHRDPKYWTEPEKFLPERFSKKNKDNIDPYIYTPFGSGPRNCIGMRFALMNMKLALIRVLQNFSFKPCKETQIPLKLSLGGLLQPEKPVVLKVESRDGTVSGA

In the case of CC(C)S(=O)(=O)NC[C@H]1CC[C@H](NC(=O)Cn2ccc3cc(Cl)ccc32)CC1, the Ki [1] is reported as 0.3 nM, the clearance [2] is reported as 15 mL/min/kg and the “inhibition (INH)” value (Cytochrome P450 2C8) is reported as “Not Active”. The “inhibition (INH)” value (Cytochrome P450 2D6) was “Not Active”, the bioavailability [3] was 79% and the concentration at 1 h [4] was 38 ng/g. For the same molecule, the Activity (Rattus norvegicus) was “Dose-dependent effect”, the minimal effective dose (Rattus norvegicus; read-out: MED) was 0.1 mg/kg and the concentration (Brain [5]) was 641 nM. For the same molecule, the “inhibition (INH)” value (Cytochrome P450 3A4) was “Not Active”, the fraction unbound [6] was 0.004 and the concentration (Brain [7]) was 54 nM. For the same molecule, the half-life [8] was 7.2 h, the concentration (Plasma [9]) was 751 nM and the CLH (Liver microsomes [10]) was 1.9 L/min. The concentration at 1 h [11] was 132 ng/g, the “inhibition (INH)” value (Cytochrome P450 1A2) was “Not Active” and the concentration at 1 h [12] was 1260 ng/mL. For the same molecule, the concentration at 1 h [13] was 613 ng/mL, the concentration at 1 h [14] was 6 ng/g and the “inhibition (INH)” value (Cytochrome P450 2C19) was “Not Active”. The concentration at 1 h [15] was 84 ng/mL, the solubility [16] was 160 µM (≈ 68.2 µg/mL) and the Vd [17] was 2.8 L/kg. The clearance [18] was 10 mL/min/kg, the logD [19] was 1.2 and the CLH (Liver microsomes [20]) was 11 mL/min. The Tmax [21] was 2 h, the Cmax [22] was 480 ng/mL and the concentration (Plasma [23]) was 8010 nM.
